# Published values collected from several papers.
# Protocols differ between the studies behind these lines.
# Cell line: A-375
# Read-out: cell growth or viability
SMILES,test,setting,measurement,result
Cn1nccc1Nc1nccc(-c2cc3c(s2)C(C)(C)N(CCN2CCOCC2)C3=O)n1,resazurin,96 h,IC50,350 nM
CC(C)C[C@H](NC(=O)[C@H](Cc1ccccc1)NC(=O)c1cnccn1)B(O)O,ATP luminescence,,IC50,11 nM
Cn1nccc1Nc1nccc(-c2ccn([C@H](CO)c3ccc(Cl)c(F)c3)c(=O)c2)n1,resazurin,96 h,IC50,130 nM
COc1cc(Nc2nccc(-c3cnn4nc(OC)ccc34)n2)cc(C(F)(F)F)c1,ATP luminescence,,IC50,97 nM
COc1cc(C(=O)c2csc(-c3ccccc3)n2)cc(OC)c1OC,SRB,96 h,IC50,28 nM
CC(=O)c1ccc(N=Nc2c(C(=O)O)cc(O)c(O)c2O)cc1,MTT,,IC50,12900 nM
CNc1nc2ccccc2n2c(-c3cccc(OC)c3)cnc12,neutral red,96 h,IC50,230 nM
CN(C)CCOc1ccc(-c2nc(-c3ccncc3)c(-c3ccc4c(c3)CC/C4=N\O)[nH]2)cc1,,,EC50,30 nM
O=C(O)c1cc(O)c(O)c(O)c1,MTT,,IC50,18700 nM
CNC(=O)c1cc(Oc2ccc(NC(=O)Nc3ccc(Cl)c(C(F)(F)F)c3)cc2)ccn1,,,EC50,4000 nM
O=C(O)/C=C/c1ccc(O)c(O)c1,MTT,,IC50,4800 nM
